Results from ChEMBL document CHEMBL1806364, “Discovery of vinylogous carbamates as a novel class of β-ketoacyl-acyl carrier protein synthase III (FabH) inhibitors” (Bioorg Med Chem, 2011).
Values after ≈ are worked out from the molar mass of the structure shown.

Tests used:
[1] = system: Escherichia coli; assay: Antibacterial activity against Escherichia coli after 24 hrs by MTT assay; type: functional
Method in brief: (§1)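 Broth microdilution in Mueller-Hinton medium. Compound stock 100 µg/mL in DMSO, serially diluted into medium. Inoculum about 10⁵ cfu/mL, incubated 37 °C for 24 h. After visual MIC reading, MTT (2 mg/mL in PBS pH 7.4) added, 4–5 h at room temperature. Dye extracted with isopropanol containing 5% 1 mol/L HCl for 12 h, OD read at 550 nm.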

[2] = system: Pseudomonas fluorescens; assay: Antibacterial activity against Pseudomonas fluorescens after 24 hrs by MTT assay; type: functional; method in brief: as §1
[3] = system: Bacillus subtilis; assay: Antibacterial activity against Bacillus subtilis after 24 hrs by MTT assay; type: functional; method in brief: as §1
[4] = system: Staphylococcus aureus; assay: Antibacterial activity against Staphylococcus aureus after 24 hrs by MTT assay; type: functional; method in brief: as §1
[5] = target: T1, 3-oxoacyl-[acyl-carrier-protein] synthase 3 (Escherichia coli, UniProt C3TDZ2); assay: Inhibition of Escherichia coli FabH expressed in Escherichia coli DH10B cells assessed as incorporation of 3[H] after 25 mins by liquid scintillation
T1 sequence (C3TDZ2 whole entry): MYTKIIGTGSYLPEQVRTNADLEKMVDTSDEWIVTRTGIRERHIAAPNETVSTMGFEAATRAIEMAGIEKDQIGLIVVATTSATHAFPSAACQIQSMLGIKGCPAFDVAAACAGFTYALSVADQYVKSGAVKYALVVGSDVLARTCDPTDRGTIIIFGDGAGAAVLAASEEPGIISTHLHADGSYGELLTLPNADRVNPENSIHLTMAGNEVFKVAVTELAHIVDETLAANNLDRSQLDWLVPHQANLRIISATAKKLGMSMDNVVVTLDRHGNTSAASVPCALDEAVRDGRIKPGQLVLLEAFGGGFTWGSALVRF
Method in brief: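 Native E. coli FabH overexpressed from pET30 in DH10B cells and purified by Q-Sepharose, MonoQ and hydroxyapatite chromatography. Reaction mix contains 0.25 mM MgCl₂, acetyl-CoA, 0.5 mM NADH and 0.5 mM NADPH, run 25 min. Stopped with ice-cold 50% TCA, protein pelleted, washed with 10% TCA, dissolved in 0.5 M NaOH. Incorporated ³H counted by liquid scintillation. DMSO at most 2% final; IC50 determined.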

[6] = Toxicity in erythrocytes assessed as hemolytic activity; type: cell-based; conditions: erythrocyte

Row | SMILES | MIC [1] | MIC [2] | MIC [3] | MIC [4] | IC50 [5] | LC30 [6]
1 | CCOC(=O)/C(=C\Nc1ccc(Cl)cc1)c1ccc(OCc2ccccc2)cc1 | 12.5 µg/mL (≈ 30.6 µM) | 6.25 µg/mL (≈ 15.3 µM) | 25 µg/mL (≈ 61.3 µM) | 25 µg/mL (≈ 61.3 µM) | – | –
2 | CCOC(=O)/C(=C/Nc1ccc(Cl)cc1)c1ccc(OCc2ccccc2)cc1 | 25 µg/mL (≈ 61.3 µM) | 25 µg/mL (≈ 61.3 µM) | 25 µg/mL (≈ 61.3 µM) | > 50 µg/mL | – | –
3 | CCOC(=O)/C(=C\Nc1ccc(Cl)cc1Cl)c1ccc(OCc2ccccc2)cc1 | 25 µg/mL (≈ 56.5 µM) | 25 µg/mL (≈ 56.5 µM) | 25 µg/mL (≈ 56.5 µM) | 25 µg/mL (≈ 56.5 µM) | – | –
4 | CCOC(=O)/C(=C/Nc1ccc(Cl)cc1Cl)c1ccc(OCc2ccccc2)cc1 | 25 µg/mL (≈ 56.5 µM) | 25 µg/mL (≈ 56.5 µM) | > 50 µg/mL | > 50 µg/mL | – | –
5 | CCOC(=O)/C(=C\Nc1ccc(Br)cc1)c1ccc(OCc2ccccc2)cc1 | 1.56 µg/mL (≈ 3.45 µM) | 1.56 µg/mL (≈ 3.45 µM) | 50 µg/mL (≈ 111 µM) | 25 µg/mL (≈ 55.3 µM) | 3.3 µM | > 10000 µg/mL
6 | CCOC(=O)/C(=C/Nc1ccc(Br)cc1)c1ccc(OCc2ccccc2)cc1 | > 50 µg/mL | > 50 µg/mL | > 50 µg/mL | > 50 µg/mL | 43 µM | > 10000 µg/mL
7 | CCOC(=O)/C(=C\Nc1ccc(C)cc1)c1ccc(OCc2ccccc2)cc1 | 0.78 µg/mL (≈ 2.01 µM) | 1.56 µg/mL (≈ 4.03 µM) | 25 µg/mL (≈ 64.5 µM) | 25 µg/mL (≈ 64.5 µM) | 2.6 µM | > 10000 µg/mL
8 | CCOC(=O)/C(=C/Nc1ccc(C)cc1)c1ccc(OCc2ccccc2)cc1 | > 50 µg/mL | > 50 µg/mL | > 50 µg/mL | > 50 µg/mL | – | –
9 | CCOC(=O)/C(=C\Nc1ccc(Br)cc1Br)c1ccc(OCc2ccccc2)cc1 | 12.5 µg/mL (≈ 23.5 µM) | 12.5 µg/mL (≈ 23.5 µM) | 25 µg/mL (≈ 47.1 µM) | 25 µg/mL (≈ 47.1 µM) | 24 µM | > 10000 µg/mL
10 | CCOC(=O)/C(=C/Nc1ccc(Br)cc1Br)c1ccc(OCc2ccccc2)cc1 | 3.13 µg/mL (≈ 5.89 µM) | 12.5 µg/mL (≈ 23.5 µM) | 12.5 µg/mL (≈ 23.5 µM) | 12.5 µg/mL (≈ 23.5 µM) | – | –
11 | CCOC(=O)/C(=C\Nc1ccccc1Cl)c1ccc(OCc2ccccc2)cc1 | 12.5 µg/mL (≈ 30.6 µM) | 25 µg/mL (≈ 61.3 µM) | > 50 µg/mL | > 50 µg/mL | 28 µM | > 10000 µg/mL
12 | CCOC(=O)/C(=C/Nc1ccccc1Cl)c1ccc(OCc2ccccc2)cc1 | 25 µg/mL (≈ 61.3 µM) | > 50 µg/mL | 25 µg/mL (≈ 61.3 µM) | 12.5 µg/mL (≈ 30.6 µM) | – | –
13 | CCOC(=O)/C(=C\Nc1ccc(F)cc1)c1ccc(OCc2ccccc2)cc1 | 3.12 µg/mL (≈ 7.98 µM) | 3.12 µg/mL (≈ 7.98 µM) | 25 µg/mL (≈ 63.9 µM) | > 50 µg/mL | 8.2 µM | > 10000 µg/mL
14 | CCOC(=O)/C(=C/Nc1ccc(F)cc1)c1ccc(OCc2ccccc2)cc1 | 6.25 µg/mL (≈ 16 µM) | 12.5 µg/mL (≈ 31.9 µM) | 25 µg/mL (≈ 63.9 µM) | 12.5 µg/mL (≈ 31.9 µM) | – | –
15 | CCOC(=O)/C(=C\Nc1ccc(F)cc1F)c1ccc(OCc2ccccc2)cc1 | 6.25 µg/mL (≈ 15.3 µM) | 12.5 µg/mL (≈ 30.5 µM) | > 50 µg/mL | > 50 µg/mL | – | –
16 | CCOC(=O)/C(=C/Nc1ccc(F)cc1F)c1ccc(OCc2ccccc2)cc1 | 25 µg/mL (≈ 61.1 µM) | 25 µg/mL (≈ 61.1 µM) | 12.5 µg/mL (≈ 30.5 µM) | 12.5 µg/mL (≈ 30.5 µM) | – | –
17 | CCOC(=O)/C(=C\Nc1ccc(C(C)C)cc1)c1ccc(OCc2ccccc2)cc1 | 3.12 µg/mL (≈ 7.52 µM) | 3.12 µg/mL (≈ 7.52 µM) | 25 µg/mL (≈ 60.2 µM) | 12.5 µg/mL (≈ 30.1 µM) | – | –
18 | CCOC(=O)/C(=C/Nc1ccc(C(C)C)cc1)c1ccc(OCc2ccccc2)cc1 | 6.25 µg/mL (≈ 15 µM) | 6.25 µg/mL (≈ 15 µM) | 12.5 µg/mL (≈ 30.1 µM) | 25 µg/mL (≈ 60.2 µM) | 8.5 µM | > 10000 µg/mL
19 | CCOC(=O)/C(=C\Nc1ccc([N+](=O)[O-])cc1)c1ccc(OCc2ccccc2)cc1 | 3.12 µg/mL (≈ 7.47 µM) | 6.25 µg/mL (≈ 14.9 µM) | > 50 µg/mL | > 50 µg/mL | – | –
20 | CCOC(=O)/C(=C/Nc1ccc([N+](=O)[O-])cc1)c1ccc(OCc2ccccc2)cc1 | > 50 µg/mL | > 50 µg/mL | > 50 µg/mL | > 50 µg/mL | – | –
21 | CCOC(=O)/C(=C\Nc1ccccc1F)c1ccc(OCc2ccccc2)cc1 | 12.5 µg/mL (≈ 31.9 µM) | 25 µg/mL (≈ 63.9 µM) | > 50 µg/mL | 25 µg/mL (≈ 63.9 µM) | – | –
22 | CCOC(=O)/C(=C/Nc1ccccc1F)c1ccc(OCc2ccccc2)cc1 | 25 µg/mL (≈ 63.9 µM) | > 50 µg/mL | > 50 µg/mL | > 50 µg/mL | – | –
23 | CCOC(=O)/C(=C\Nc1ccccc1)c1ccc(OCc2ccccc2)cc1 | 12.5 µg/mL (≈ 33.5 µM) | 25 µg/mL (≈ 66.9 µM) | 25 µg/mL (≈ 66.9 µM) | 50 µg/mL (≈ 134 µM) | – | –
24 | CCOC(=O)/C(=C/Nc1ccccc1)c1ccc(OCc2ccccc2)cc1 | 6.25 µg/mL (≈ 16.7 µM) | 6.25 µg/mL (≈ 16.7 µM) | 25 µg/mL (≈ 66.9 µM) | 25 µg/mL (≈ 66.9 µM) | – | –
25 | NC[C@H]1O[C@H](O[C@H]2[C@H](O)[C@@H](O[C@H]3O[C@H](CO)[C@@H](O)[C@H](N)[C@H]3O)[C@H](N)C[C@@H]2N)[C@H](N)[C@@H](O)[C@@H]1O [BEKANAMYCIN] | 3.12 µg/mL (≈ 6.46 µM) | 3.12 µg/mL (≈ 6.46 µM) | 0.39 µg/mL (≈ 0.807 µM) | 1.56 µg/mL (≈ 3.23 µM) | – | –
